In ChEMBL document CHEMBL3792385, “Identification and Evaluation of Antiepileptic Activity of C21 Steroidal Glycosides from the Roots of Cynanchum wilfordii” (2016):

Columns and labels:
Format in all cases: functional
[1] = system: Mus musculus; test: Antiepileptic activity in KM mouse assessed as protection against maximal electroshock-induced seizures at 100 mg/kg, po administered 1 hr prior to electrical stimulation
In short: (§1)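 Male KM mice, 20 ± 2 g, dosed orally; vehicle-treated group as control. Read-out is protection rate against maximal electroshock-induced seizures. Graded doses of 25, 50, 75, 100 and 150 mg/kg were used. ED50 and 95% confidence interval were fitted to the Hill equation.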

[2] = system: Mus musculus; test: Antiepileptic activity in po dosed KM mouse assessed as protection against maximal electroshock-induced seizures administered 1 hr prior to electrical stimulation; in short: as §1
[3] = system: Mus musculus; test: Antiepileptic activity in KM mouse assessed as protection against maximal electroshock-induced seizures at 25 mg/kg, po administered 1 hr prior to electrical stimulation; in short: as §1
[4] = system: Mus musculus; test: Antiepileptic activity in KM mouse assessed as protection against maximal electroshock-induced seizures at 50 mg/kg, po administered 1 hr prior to electrical stimulation; in short: as §1
[5] = system: Mus musculus; test: Antiepileptic activity in KM mouse assessed as protection against maximal electroshock-induced seizures at 75 mg/kg, po administered 1 hr prior to electrical stimulation; in short: as §1
[6] = system: Mus musculus; test: Antiepileptic activity in KM mouse assessed as protection against maximal electroshock-induced seizures at 150 mg/kg, po administered 1 hr prior to electrical stimulation; in short: as §1
[7] = system: Mus musculus; test: Antiepileptic activity in po dosed KM mouse assessed as protection against maximal electroshock-induced seizures administered 30 mins prior to electrical stimulation
In short: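 Male KM mice (20 ± 2 g) were given compound orally, with a vehicle control group. Screening used 100 mg/kg, and dose–response series used 25, 50, 75, 100 and 150 mg/kg. The read-out was the percentage of mice protected from MES-induced seizures. ED50 and 95% confidence intervals were derived by Hill-equation fitting.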

Structure (SMILES)	inhibition in vivo at 100 mg/kg [1]	ED50 [2]	other results
CO[C@H]1C[C@H](O[C@@H]2[C@H](C)O[C@@H](O[C@H]3[C@@H](OC)C[C@H](O[C@H]4CC[C@@]5(C)C(=CC[C@]6(O)[C@@H]5C[C@@H](OC(=O)/C=C/c5ccccc5)[C@@]5(C)[C@]6(O)CC[C@@]5(O)C(C)=O)C4)O[C@@H]3C)C[C@@H]2OC)O[C@H](C)[C@H]1O	60%	95.3 mg/kg	
CO[C@H]1C[C@@H](O[C@H]2[C@H](C)O[C@H](O[C@H]3[C@@H](C)O[C@H](O[C@H]4[C@@H](OC)C[C@H](O[C@@H]5CC[C@]6(C)C(=CC[C@@]7(O)[C@H]6C[C@H](OC(C)=O)[C@]6(C)[C@@]7(O)CC[C@]6(O)C(C)=O)C5)O[C@@H]4C)C[C@H]3OC)C[C@H]2OC)O[C@H](C)[C@H]1O		> 200 mg/kg	
CO[C@H]1C[C@@H](O[C@H]2[C@H](C)O[C@H](O[C@H]3[C@@H](C)O[C@H](O[C@H]4[C@@H](OC)C[C@H](O[C@@H]5CC[C@]6(C)C(=CC[C@@]7(O)[C@H]6C[C@H](OC(=O)/C=C(\C)C(C)C)[C@]6(C)[C@@]7(O)CC[C@]6(O)C(C)=O)C5)O[C@@H]4C)C[C@H]3OC)C[C@H]2OC)O[C@H](C)[C@H]1O	40%	124 mg/kg	
CC[C@@H](C)C(=O)O[C@@H](C)[C@]1(O)CC[C@@]2(O)[C@]1(C)[C@H](OC(=O)/C=C/c1ccccc1)C[C@@H]1[C@@]3(C)CC[C@H](O[C@@H]4C[C@@H](OC)[C@@H](O[C@H]5C[C@H](OC)[C@H](O[C@H]6C[C@H](OC)[C@H](O[C@H]7C[C@@H](OC)[C@@H](O)[C@H](C)O7)[C@@H](C)O6)[C@H](C)O5)[C@H](C)O4)CC3=CC[C@]12O	90%	48.5 mg/kg	inhibition in vivo at 25 mg/kg [3]: 20%; inhibition in vivo at 50 mg/kg [4]: 50%; inhibition in vivo at 75 mg/kg [5]: 70%; inhibition in vivo at 150 mg/kg [6]: 100%
CO[C@H]1C[C@H](O[C@H]2[C@H](C)O[C@H](O[C@H]3CC[C@@]4(C)C(=CC[C@]5(O)[C@@H]4C[C@@H](OC(=O)/C=C/c4ccccc4)[C@@]4(C)[C@]5(O)CC[C@@]4(O)[C@H](C)OC(=O)c4cccnc4)C3)C[C@H]2OC)O[C@@H](C)[C@H]1O[C@H]1C[C@H](OC)[C@H](O[C@H]2C[C@@H](OC)[C@@H](O)[C@H](C)O2)[C@@H](C)O1	55.5%	88.1 mg/kg	
CO[C@H]1C[C@@H](O[C@H]2[C@H](C)O[C@H](O[C@H]3[C@@H](C)O[C@H](O[C@H]4[C@@H](OC)C[C@H](O[C@@H]5CC[C@]6(C)C(=CC[C@@]7(O)[C@H]6C[C@H](O)[C@]6(C)[C@@]7(O)CC[C@]6(O)C(C)=O)C5)O[C@@H]4C)C[C@H]3OC)C[C@H]2OC)O[C@H](C)[C@H]1O		> 200 mg/kg	
CO[C@H]1C[C@H](O[C@H]2[C@@H](OC)C[C@H](O[C@H]3CC[C@@]4(C)C(=CC[C@]5(O)[C@@H]4C[C@@H](OC(=O)/C=C(\C)C(C)C)[C@@]4(C)[C@]5(O)CC[C@@]4(O)C(C)=O)C3)O[C@@H]2C)O[C@@H](C)[C@H]1O[C@H]1C[C@H](OC)[C@H](O[C@H]2O[C@@H](CO)[C@H](O)[C@@H](O)[C@@H]2O)[C@@H](C)O1		> 200 mg/kg	
CO[C@H]1C[C@@H](O[C@H]2[C@H](C)O[C@H](O[C@H]3[C@@H](C)O[C@H](O[C@H]4[C@@H](OC)C[C@H](O[C@@H]5CC[C@]6(C)C(=CCC(=O)[C@H]6C[C@H](OC(=O)/C=C/c6ccccc6)[C@]6(C)C(=O)CC[C@]6(O)[C@@H](C)OC(C)=O)C5)O[C@@H]4C)C[C@H]3OC)C[C@H]2OC)O[C@H](C)[C@H]1O		> 200 mg/kg	
CO[C@H]1C[C@H](O[C@H]2CC[C@@]3(C)C(=CC[C@]4(O)[C@@H]3C[C@@H](OC(=O)/C=C(\C)C(C)C)[C@@]3(C)[C@]4(O)CC[C@@]3(O)C(C)=O)C2)O[C@H](C)[C@H]1O[C@@H]1C[C@@H](OC)[C@@H](O[C@H]2C[C@H](OC)[C@H](O[C@@H]3C[C@H](OC)[C@H](O[C@H]4O[C@@H](CO)[C@H](O)[C@@H](O)[C@@H]4O)[C@@H](C)O3)[C@@H](C)O2)[C@@H](C)O1		> 200 mg/kg	
CO[C@H]1C[C@@H](O[C@H]2[C@H](C)O[C@H](O[C@H]3[C@@H](C)O[C@H](O[C@H]4[C@@H](OC)C[C@H](O[C@@H]5CC[C@]6(C)C(=CC[C@@]7(O)[C@H]6C[C@H](OC(=O)/C=C/c6ccccc6)[C@]6(C)[C@@]7(O)CC[C@]6(O)C(C)=O)C5)O[C@@H]4C)C[C@H]3OC)C[C@H]2OC)O[C@H](C)[C@H]1O	70%	72.3 mg/kg	
CCOC(=O)Nc1ccc(NCc2ccc(F)cc2)cc1N [EZOGABINE]			ED50 [7]: 15 mg/kg
